Some results are limits rather than exact numbers.

What is called IC50 is the concentration at which inhibition is half-maximal. A low value points to greater potency in that assay. Broadly, the inhibition is how much of the control response was suppressed.

In data set [1] the test system is Bacteria. Nature of the data set: Inhibition of bacterial NDM1 expressed in Escherichia coli DH10B assessed as potentiation of cefazolin-induced antibacterial activity by measuring cefazolin MIC at 32 ug/ml after 16 hrs by broth micro-dilution method (reference value: 8 ug/ml). A general note: Broth dilution looks for growth in wells or tubes with falling amounts of substance.

Data set [2] deals with Bacteria. Nature of the data set: Inhibition of bacterial NDM1 expressed in Escherichia coli DH10B assessed as potentiation of cefazolin-induced antibacterial activity by measuring fold reduction in cefazolin MIC at 32 ug/ml after 16 hrs by broth micro-dilution method relative to cefazolin alone.
Data set [3] can be described thus: Stability of the compound in pH 6 to 6.5 MES buffer at 50 uM after 24 hrs by UV-Vis spectra analysis. In kind it is physicochemical. The conditions noted are these: pH 6, 24 h. In short, it runs like this: (§1)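 Compound at 50 µM held in MES (pH 5.5, 6.0, 6.5), in Tris (pH 7.0–8.5), or in Tris pH 7.0 containing L1. Absorbance change at 401 nm followed over 24 h.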

Data set [4] relates to Bacteria. The data set is described as follows: Inhibition of bacterial L1 expressed in Escherichia coli DH10B assessed as potentiation of cefazolin-induced antibacterial activity by measuring fold reduction in cefazolin MIC at 32 ug/ml after 16 hrs by broth micro-dilution method relative to cefazolin alone. In short, it runs like this: (§2)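 Dose-dependent cefazolin MIC assay against E. coli DH10B expressing L1 from a pBCSK plasmid, with varied inhibitor doses up to 256 µg/mL. Fold decrease in MIC was taken relative to cefazolin alone. Medium pH was monitored during the assay.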

Data set [5] is described as follows: Stability of the compound in pH 7 Tris buffer at 50 uM after 24 hrs by UV-Vis spectra analysis. In kind it is physicochemical. The conditions noted are these: pH 7, 24 h. Put shortly: as §1
Data set [6] is described as follows: Stability of the compound in pH 7 Tris buffer at 50 uM after 24 hrs in presence of bacterial L1 by UV-Vis spectra analysis. In kind it is ADME. The conditions noted are these: pH 7, 24 h. In short, it runs like this:
as §1

The subject of data set [7] is Bacteria. The data set is described as follows: Inhibition of bacterial L1 expressed in Escherichia coli DH10B assessed as potentiation of cefazolin-induced antibacterial activity by measuring cefazolin MIC at 32 ug/ml after 16 hrs by broth micro-dilution method (reference value: 32 ug/ml). Put shortly: as §2
Data set [8] is described as follows: Inhibition of bacterial NDM1 expressed in Escherichia coli BL21(DE3) using cefazolin as substrate by spectrometric method. On the set-up: species or system Bacteria. In short, it runs like this:
(§3)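 Purified enzymes, overexpressed and purified by earlier methods, assayed under steady-state conditions by UV spectrometry in 50 mM Tris, pH 7.0. Substrate for NDM-1, VIM-2 and L1 was cefazolin (50 µM), read at 262 nm. Substrate for ImiS was imipenem (60 µM), read at 300 nm. Inhibitor varied 0–50 µM; IC50 is the concentration giving 50% loss of activity.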

Data set [9] in a line: Inhibition of bacterial L1 expressed in Escherichia coli BL21(DE3) using cefazolin as substrate by spectrometric method. Details: species or system Bacteria. Put shortly: as §3
For data set [10], the system named is Bacteria. Nature of the data set: Inhibition of bacterial VIM2 expressed in Escherichia coli BL21(DE3) at 50 uM using cefazolin as substrate by spectrometric method relative to control.
In data set [11] the test system is Bacteria. The data set is described as follows: Inhibition of bacterial ImiS expressed in Escherichia coli DH10B assessed as potentiation of imipenem-induced antibacterial activity by measuring imipenem MIC at 32 ug/ml after 16 hrs by broth micro-dilution method (reference value: 2 ug/ml).
Data set [12] in a line: Inhibition of bacterial ImiS expressed in Escherichia coli BL21(DE3) using imipenem as substrate by spectrometric method. On the set-up: species or system Bacteria. In short, it runs like this: as §3
For data set [13], the system named is Bacteria. The data set is described as follows: Inhibition of bacterial VIM2 expressed in Escherichia coli DH10B assessed as potentiation of cefazolin-induced antibacterial activity by measuring cefazolin MIC at 32 ug/ml after 16 hrs by broth micro-dilution method (reference value: 512 ug/ml).
Data set [14] has as its system Bacteria. The data set is described as follows: Inhibition of bacterial ImiS expressed in Escherichia coli BL21(DE3) at 40 uM using imipenem as substrate by spectrometric method relative to control.
Data set [15] has as its system Bacteria. The data set is described as follows: Inhibition of bacterial VIM2 expressed in Escherichia coli BL21(DE3) at 4 uM using cefazolin as substrate by spectrometric method relative to control.
Data set [16] deals with Bacteria. Nature of the data set: Inhibition of bacterial L1 expressed in Escherichia coli BL21(DE3) at 0.8 uM using cefazolin as substrate by spectrometric method relative to control.
Data set [17] deals with Escherichia coli. Nature of the data set: Toxicity against Escherichia coli DH10B expressing bacterial L1 up to 256 ug/ml after 16 hrs by broth micro-dilution method. The data set is classed as organism-based, K-12 substr. DH10B. Particulars: in vivo. Put shortly:
(§4)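 Compounds alone, at the same doses used in the MIC potentiation assays, tested for antibacterial effect against E. coli with and without MβL expression.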

Data set [18] has as its system Bacteria. The data set is described as follows: Inhibition of bacterial NDM1 expressed in Escherichia coli BL21(DE3) at 20 uM using cefazolin as substrate by spectrometric method relative to control.
Data set [19] relates to Bacteria. Nature of the data set: Inhibition of bacterial L1 expressed in Escherichia coli DH10B assessed as potentiation of cefazolin-induced antibacterial activity by measuring cefazolin MIC at 128 ug/ml after 16 hrs by broth micro-dilution method (reference value: 32 ug/ml). Put shortly: as §2
The nature of data set [20]: Inhibition of bacterial VIM2 expressed in Escherichia coli BL21(DE3) using cefazolin as substrate by spectrometric method. On the set-up: species or system Bacteria. Put shortly: as §3
Data set [21] concerns Bacteria. The data set is described as follows: Inhibition of bacterial L1 expressed in Escherichia coli DH10B assessed as potentiation of cefazolin-induced antibacterial activity by measuring cefazolin MIC at 256 ug/ml after 16 hrs by broth micro-dilution method (reference value: 32 ug/ml). In short, it runs like this:
as §2

For data set [22], the system named is Escherichia coli. Nature of the data set: Toxicity against Escherichia coli DH10B up to 256 ug/ml after 16 hrs by broth micro-dilution method. In kind it is organism-based, K-12 substr. DH10B. The conditions noted are these: in vivo. Put shortly:
as §4

Data set [23] relates to Bacteria. Nature of the data set: Inhibition of bacterial L1 expressed in Escherichia coli DH10B assessed as potentiation of cefazolin-induced antibacterial activity by measuring fold reduction in cefazolin MIC at 256 ug/ml after 16 hrs by broth micro-dilution method relative to cefazolin alone. Put shortly: as §2
The subject of data set [24] is Bacteria. The data set is described as follows: Inhibition of bacterial L1 expressed in Escherichia coli DH10B assessed as potentiation of cefazolin-induced antibacterial activity by measuring cefazolin MIC at 64 ug/ml after 16 hrs by broth micro-dilution method (reference value: 32 ug/ml). Put shortly:
as §2

The test system of data set [25] is Bacteria. The data set is described as follows: Inhibition of bacterial L1 expressed in Escherichia coli DH10B assessed as potentiation of cefazolin-induced antibacterial activity by measuring decrease in cefazolin MIC after 16 hrs by broth micro-dilution method. In short, it runs like this: as §2
Data set [26] in a line: Cytotoxicity against mouse L929 cells assessed as cell viability up to 200 uM after 48 hrs by CCK8 assay relative to control. The data set is classed as cell-based. Particulars: read-out: Activity. In short, it runs like this: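 Mouse fibroblast L929 cells exposed to inhibitors at 12.5, 25, 50, 100, 200 and 400 µM working concentrations; percentage of cells maintaining viability measured.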

For data set [27], the system named is Bacteria. Nature of the data set: Inhibition of bacterial VIM2 expressed in Escherichia coli DH10B assessed as potentiation of cefazolin-induced antibacterial activity by measuring fold reduction in cefazolin MIC at 32 ug/ml after 16 hrs by broth micro-dilution method relative to cefazolin alone.
The subject of data set [28] is Bacteria. Nature of the data set: Inhibition of bacterial L1 expressed in Escherichia coli DH10B assessed as potentiation of cefazolin-induced antibacterial activity by measuring cefazolin MIC at 16 ug/ml after 16 hrs by broth micro-dilution method (reference value: 32 ug/ml). In short, it runs like this: as §2
The test system of data set [29] is Bacteria. Nature of the data set: Inhibition of bacterial ImiS expressed in Escherichia coli BL21(DE3) at 50 uM using imipenem as substrate by spectrometric method relative to control.
Data set [30] relates to Bacteria. The data set is described as follows: Inhibition of bacterial NDM1 expressed in Escherichia coli BL21(DE3) at 50 uM using cefazolin as substrate by spectrometric method relative to control.

`COc1ccc(/C=C2\SC(=S)N(c3ccc(C(=O)O)cc3)C2=O)cc1`: the MIC in the data set on Bacteria [1] is 2 mg/L; in the data set on Bacteria [7] it was 4 mg/L; in the data set with Bacteria [11], 0.5 mg/L; with Bacteria [13], greater than 512 mg/L. The fold change (FC) was 4 to 8 in the data set on Bacteria [2] and 8 with Bacteria [4]. In addition, the Stability entry in data set [3], in [5] and in data set [6] was “Stable” throughout. Further, the results for the IC50 in data set [8], in data set [9] and in data set [12] were 12 µM, 0.31 µM and 15 µM, respectively. In the data set on Bacteria [10], the inhibition was less than 50%.

For `O=C(O)c1ccc(N2C(=O)/C(=C/c3ccccc3[N+](=O)[O-])SC2=S)cc1`, the inhibition is greater than 95% in the data set on Bacteria [14]; greater than 95% in the data set with Bacteria [15]; greater than 95% with Bacteria [16]; greater than 95% with Bacteria [18]; “Dose-dependent effect” with Bacteria [25]. Besides, the MIC in the data set with Bacteria [1] was 4 mg/L; in the data set with Bacteria [19], 2 mg/L; with Bacteria [7], 4 mg/L; in the data set on Bacteria [21], 2 mg/L; with Bacteria [24], 4 mg/L; in the data set on Bacteria [11] it was 1 mg/L. For the same molecule, the MIC with Bacteria [28] was 16 mg/L; in the data set with Bacteria [13], 128 mg/L. The fold change (FC) with Bacteria [4] worked out at 8; in the data set on Bacteria [23], 16; in the data set with Bacteria [27], 4. The Activity result with Escherichia coli [17] and in the data set on Escherichia coli [22] was “Non-Toxic” in each case. Moreover, the IC50 in data set [20] amounted to 0.19 µM; in data set [8], 1.31 µM; in data set [9], 0.05 µM; in [12] it was 3 µM. Further, the viability at 48 h in data set [26] is 80%.

Consider `O=C(O)CN1C(=O)/C(=C/c2ccc([N+](=O)[O-])cc2[N+](=O)[O-])SC1=S`, for which the MIC in the data set on Bacteria [1] came to 8 mg/L; with Bacteria [7], 4 mg/L; in the data set with Bacteria [11] it was 1 mg/L; with Bacteria [13], 512 mg/L. For the same molecule, the inhibition with Bacteria [29], in the data set on Bacteria [10] and in the data set with Bacteria [30] was less than 50% throughout. Moreover, the fold change (FC) in the data set with Bacteria [4] amounted to 8. This molecule returned an IC50 in data set [9] of 0.1 µM. Moreover, in [26], the viability at 48 h stood at 80%.

For `O=C(O)CN1C(=O)/C(=C/c2ccccc2[N+](=O)[O-])SC1=S`, the MIC stood at 4 mg/L with Bacteria [1], 4 mg/L with Bacteria [7], 2 mg/L with Bacteria [11] and 256 mg/L in the data set on Bacteria [13]. Besides, the inhibition with Bacteria [29] was less than 50%. Besides, the fold change (FC) in the data set with Bacteria [4] turned out to be 8. Moreover, the IC50 in data set [20] is 16.8 µM; in [8] it was 27.4 µM; in [9], 0.22 µM. The viability at 48 h in data set [26] is 80%.

As for `O=C(O)c1ccc(N2C(=O)/C(=C/c3ccc([N+](=O)[O-])cc3[N+](=O)[O-])SC2=S)cc1`, the MIC in the data set with Bacteria [1] amounted to 1 mg/L; with Bacteria [19], 2 mg/L; in the data set with Bacteria [7], 4 mg/L; in the data set on Bacteria [21], 1 mg/L; with Bacteria [24] it was 2 mg/L; in the data set on Bacteria [11], 1 mg/L. Further, the MIC with Bacteria [28] is 8 mg/L; with Bacteria [13] it was 128 mg/L. Further, the fold change (FC) with Bacteria [2] is 4 to 8; with Bacteria [4], 8; in the data set on Bacteria [23], 32; in the data set with Bacteria [27], 4. The Activity entry with Escherichia coli [17] and with Escherichia coli [22] was “Non-Toxic” each time. Further, the IC50 came out at 3.9 µM in [20], 6.7 µM in data set [8], 0.02 µM in [9] and 15.9 µM in data set [12]. The inhibition result in the data set with Bacteria [25] was “Dose-dependent effect”. Moreover, in [26], the viability at 48 h is greater than 80%.

As for `O=C(O)c1ccc(N2C(=O)/C(=C/c3ccc(Cl)cc3Cl)SC2=S)cc1`, the MIC in the data set on Bacteria [1] was 1 mg/L; in the data set on Bacteria [7], 8 mg/L; in the data set with Bacteria [11], 1 mg/L; in the data set on Bacteria [13] it was 128 mg/L. For the same molecule, the fold change (FC) is 4 to 8 with Bacteria [2] and 4 with Bacteria [27]. For the same molecule, the IC50 in data set [20] worked out at 3.5 µM; in data set [8], 10.6 µM; in data set [9], 0.03 µM; in data set [12] it was 7.6 µM.

These data come from ChEMBL document CHEMBL4251739, “Rhodanine as a Potent Scaffold for the Development of Broad-Spectrum Metallo-β-lactamase Inhibitors” (ACS Med Chem Lett, 2018).
